Results reported in ChEMBL document CHEMBL3098102, “1,2,3-Triazole-derived naphthalimides as a novel type of potential antimicrobial agents: synthesis, antimicrobial activity, interaction with calf thymus DNA and human serum albumin” (Bioorg Med Chem Lett, 2014).
Converted amounts (≈) assume the structure as drawn.

Key:
Type in all cases: functional
[1] = test system: Candida albicans; test: Antimicrobial activity against Candida albicans after 24 hrs by two-fold serial dilution method
In short: (§1)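 MIC read by broth microdilution in microdilution plates.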

[2] = test system: Micrococcus luteus; test: Antimicrobial activity against Micrococcus luteus ATCC 4698 after 24 hrs by two-fold serial dilution method; details: ATCC 4698, 24 h
[3] = test system: Bacillus subtilis; test: Antimicrobial activity against Bacillus subtilis after 24 hrs by two-fold serial dilution method; in short: as §1
[4] = test system: Pseudomonas aeruginosa; test: Antimicrobial activity against Pseudomonas aeruginosa after 24 hrs by two-fold serial dilution method; in short: as §1
[5] = Antimicrobial activity against Bacillus proteus after 24 hrs by two-fold serial dilution method; in short: as §1
[6] = test system: Shigella dysenteriae; test: Antimicrobial activity against Shigella dysenteriae after 24 hrs by two-fold serial dilution method
[7] = test system: Escherichia coli; test: Antimicrobial activity against Escherichia coli DH52 after 24 hrs by two-fold serial dilution method; details: DH52, 24 h
[8] = test system: Staphylococcus aureus; test: Antimicrobial activity against Staphylococcus aureus ATCC 25923 after 24 hrs by two-fold serial dilution method; details: ATCC 25923, 24 h
[9] = test system: Escherichia coli; test: Ratio of chloromycin MIC to compound MIC for Escherichia coli DH52 after 24 hrs by two-fold serial dilution method
[10] = test system: Staphylococcus aureus; test: Antimicrobial activity against methicillin-resistant Staphylococcus aureus N315 after 24 hrs by two-fold serial dilution method; details: N315, 24 h
[11] = test system: Aspergillus flavus; test: Antimicrobial activity against Aspergillus flavus after 24 hrs by two-fold serial dilution method; in short: as §1
[12] = test system: Saccharomyces cerevisiae; test: Antimicrobial activity against Saccharomyces cerevisiae by two-fold serial dilution method; in short: as §1

Row | Compound | MIC [1] [mg/L] | MIC [2] [mg/L] | MIC [3] [mg/L] | MIC [4] [mg/L] | MIC [5] [mg/L] | MIC [6] [mg/L] | MIC [7] [mg/L] | MIC [8] [mg/L] | Ratio [9] | MIC [10] [mg/L] | MIC [11] [mg/L] | MIC [12] [mg/L]
1 | O=C1c2cccc3c(Br)ccc(c23)C(=O)N1N(Cc1cn(Cc2ccccc2Cl)nn1)Cc1cn(Cc2ccccc2Cl)nn1 | 64 (≈ 91.1 µM) | 128 (≈ 182 µM) | > 512 | > 512 | > 512 | > 512 | 4 (≈ 5.69 µM) | > 512 | 2 | 512 (≈ 729 µM) | > 512 | > 512
2 | O=C1c2cccc3c(Br)ccc(c23)C(=O)N1N(Cc1cn(Cc2ccc(F)cc2F)nn1)Cc1cn(Cc2ccc(F)cc2F)nn1 | > 512 | 512 (≈ 726 µM) | 256 (≈ 363 µM) | > 512 | > 512 | > 512 | 64 (≈ 90.7 µM) | > 512 | – | > 512 | > 512 | > 512
3 | CCCCCCn1cc(CN(Cc2cn(CCCCCC)nn2)N2C(=O)c3cccc4c(Br)ccc(c34)C2=O)nn1.Cl.Cl | > 512 | 512 | > 512 | 512 | > 512 | > 512 | 512 | > 512 | – | > 512 | 32 | > 512
4 | Cl.Cl.O=C1c2cccc3c(Br)ccc(c23)C(=O)N1N(Cc1cn(Cc2ccc(F)cc2)nn1)Cc1cn(Cc2ccc(F)cc2)nn1 | > 512 | 512 | > 512 | > 512 | 512 | > 512 | 32 | > 512 | – | > 512 | 512 | > 512
5 | Cl.Cl.Cl.Cl.Cl.Cl.O=C1c2cccc3c(Br)ccc(c23)C(=O)N1N(Cc1cn(Cc2ccc(Cl)c(Cl)c2)nn1)Cc1cn(Cc2ccc(Cl)c(Cl)c2)nn1 | 256 | 512 | 512 | 256 | 256 | > 512 | 0.5 | 256 | 2 | 256 | > 512 | 32
6 | Cl.Cl.O=C1c2cccc3c(Br)ccc(c23)C(=O)N1N(Cc1cn(Cc2cccc(F)c2)nn1)Cc1cn(Cc2cccc(F)c2)nn1 | > 512 | 256 | > 512 | > 512 | > 512 | > 512 | 16 | > 512 | – | > 512 | 32 | > 512
7 | CCCCn1cc(CN(Cc2cn(CCCC)nn2)N2C(=O)c3cccc4c(Br)ccc(c34)C2=O)nn1 | > 512 | > 512 | > 512 | > 512 | > 512 | > 512 | > 512 | > 512 | – | > 512 | 64 (≈ 113 µM) | > 512
8 | CCCCn1cc(CN(Cc2cn(CCCC)nn2)N2C(=O)c3cccc4c(Br)ccc(c34)C2=O)nn1.Cl.Cl | > 512 | > 512 | 512 | > 512 | > 512 | > 512 | > 512 | > 512 | – | > 512 | 64 | > 512
9 | O=C1c2cccc3c(Br)ccc(c23)C(=O)N1N(Cc1cn(Cc2ccccc2F)nn1)Cc1cn(Cc2ccccc2F)nn1 | > 512 | 256 (≈ 382 µM) | > 512 | > 512 | > 512 | > 512 | 32 (≈ 47.8 µM) | > 512 | – | > 512 | 64 (≈ 95.6 µM) | > 512
10 | Cl.Cl.Cl.Cl.O=C1c2cccc3c(Br)ccc(c23)C(=O)N1N(Cc1cn(Cc2ccc(Cl)cc2)nn1)Cc1cn(Cc2ccc(Cl)cc2)nn1 | > 512 | 32 | 256 | 512 | > 512 | 256 | 2 | 256 | 2 | 512 | 256 | > 512
11 | O=C(N[C@H](CO)[C@H](O)c1ccc([N+](=O)[O-])cc1)C(Cl)Cl [CHLORAMPHENICOL] | – | – | 32 (≈ 99 µM) | 4 (≈ 12.4 µM) | 32 (≈ 99 µM) | 32 (≈ 99 µM) | – | – | – | – | – | –
12 | CCCCCCn1cc(CN(Cc2cn(CCCCCC)nn2)N2C(=O)c3cccc4c(Br)ccc(c34)C2=O)nn1 | > 512 | > 512 | > 512 | 512 (≈ 824 µM) | > 512 | > 512 | 512 (≈ 824 µM) | > 512 | – | > 512 | 64 (≈ 103 µM) | > 512
13 | O=C1c2cccc3c(Br)ccc(c23)C(=O)N1N(Cc1cn(Cc2ccc([N+](=O)[O-])cc2)nn1)Cc1cn(Cc2ccc([N+](=O)[O-])cc2)nn1 | > 512 | 512 (≈ 708 µM) | 256 (≈ 354 µM) | > 512 | > 512 | > 512 | 256 (≈ 354 µM) | > 512 | – | > 512 | > 512 | > 512
14 | O=C1c2cccc3c(Br)ccc(c23)C(=O)N1N(Cc1cn(Cc2ccc(Cl)c(Cl)c2)nn1)Cc1cn(Cc2ccc(Cl)c(Cl)c2)nn1 | 256 (≈ 332 µM) | > 512 | > 512 | 256 (≈ 332 µM) | 512 (≈ 664 µM) | > 512 | 1 (≈ 1.3 µM) | > 512 | 2 | > 512 | > 512 | 64 (≈ 83 µM)
15 | CCn1cc(C(=O)O)c(=O)c2cc(F)c(N3CCNCC3)cc21 [NORFLOXACIN] | – | 1 (≈ 3.13 µM) | 2 (≈ 6.26 µM) | 1 (≈ 3.13 µM) | 2 (≈ 6.26 µM) | 2 (≈ 6.26 µM) | 2 (≈ 6.26 µM) | 4 (≈ 12.5 µM) | – | 1 (≈ 3.13 µM) | – | –
16 | O=C1c2cccc3c(Br)ccc(c23)C(=O)N1N(Cc1cn(Cc2ccc(F)cc2)nn1)Cc1cn(Cc2ccc(F)cc2)nn1 | > 512 | 512 (≈ 765 µM) | > 512 | > 512 | > 512 | > 512 | 32 (≈ 47.8 µM) | > 512 | – | > 512 | > 512 | > 512
17 | OC(Cn1cncn1)(Cn1cncn1)c1ccc(F)cc1F [FLUCONAZOLE] | 2 (≈ 6.53 µM) | – | – | – | – | – | – | – | – | – | 256 (≈ 836 µM) | 4 (≈ 13.1 µM)
18 | Cl.Cl.O=C1c2cccc3c(Br)ccc(c23)C(=O)N1N(Cc1cn(Cc2ccc(F)cc2F)nn1)Cc1cn(Cc2ccc(F)cc2F)nn1 | 512 | 512 | 128 | > 512 | > 512 | > 512 | 32 | > 512 | – | > 512 | > 512 | > 512
19 | Cl.Cl.O=C1c2cccc3c(Br)ccc(c23)C(=O)N1N(Cc1cn(Cc2ccccc2F)nn1)Cc1cn(Cc2ccccc2F)nn1 | > 512 | 256 | > 512 | > 512 | > 512 | > 512 | 16 | > 512 | – | > 512 | 64 | > 512
20 | O=C1c2cccc3c(Br)ccc(c23)C(=O)N1N(Cc1cn(Cc2cccc(F)c2)nn1)Cc1cn(Cc2cccc(F)c2)nn1 | > 512 | 256 (≈ 382 µM) | > 512 | > 512 | > 512 | > 512 | 16 (≈ 23.9 µM) | > 512 | – | > 512 | 32 (≈ 47.8 µM) | > 512
